Reference: article PMC10038104 (ACS infectious diseases, 2022)
≈ marks a conversion by molar mass, not a printed value. Positions of bridges follow the written chain, without caps; N, C: chain ends. Residues, ends and D or L forms follow the SMILES beside them.

Experiments:
[1] = system: Enterobacter cloacae ATCC 13047; assay type: cell-based
[2] = system: E. nimipressuralis DSM 18955; assay type: cell-based
E. asburiae DSM 17506 = assay type: cell-based
E. mori DSM 26271 = assay type: cell-based
E. coli MG1655 = assay: spot-on-lawn assay in M63 agar; assay type: cell-based; conditions: purified peptide dissolved in water
In short: (§1)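 Purified peptide in water, concentration set by A280. Each strain was grown overnight in LB, then subcultured in LB to mid-exponential phase (OD600 ~0.4-0.6). It was seeded at ~10^7 CFU/mL into molten M63 soft agar, overlaid on M63 agar and dried. Peptide was spotted at various concentrations and dried. After overnight incubation, zones of inhibition were scored; the last visible spot was taken as MIC.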

B. subtilis 168 = assay: spot-on-lawn assay in M63 agar; assay type: cell-based; conditions: purified peptide dissolved in water
In short: as §1

[3] = system: Salmonella enterica serovar Newport; assay: spot-on-lawn assay in M63 agar; assay type: cell-based; conditions: purified peptide dissolved in water
In short: as §1

[4] = system: Klebsiella aerogenes ATCC 13048; assay: spot-on-lawn assay in M63 agar; assay type: cell-based; conditions: purified peptide dissolved in water
In short: as §1

[5] = system: Enterobacter hormaechei ATCC 700323; assay: spot-on-lawn assay in M63 agar; assay type: cell-based; conditions: purified peptide dissolved in water
In short: as §1

[6] = system: Enterobacter kobei BAA-260; assay: spot-on-lawn assay in M63 agar; assay type: cell-based; conditions: purified peptide dissolved in water
In short: as §1

[7] = system: clinical isolates of Enterobacter; assay: spot-on-lawn assay, the other 6 clinical isolates; assay type: cell-based; conditions: the other 6 of 12 clinical isolates (Table S4B)
In short: as §1

E. coli XL-1 Blue = assay: intracellular expression from plasmid with cloD gene removed; assay type: cell-based; conditions: LB agar with IPTG; plasmid without cloD so that the peptide cannot be exported
trypsin = trypsin (Sus scrofa, UniProt P00761); assay: trypsin digestion; assay type: in vitro ADME; conditions: 50 mM ammonium bicarbonate, 1:100 trypsin:peptide weight ratio, 30 minutes to 1 hour, LC-MS
α-chymotrypsin = α-chymotrypsin (Bos taurus, UniProt P00766); assay: α-chymotrypsin digestion; assay type: in vitro ADME; conditions: 100 mM Tris, 10 mM CaCl2, pH 8.0, 0.04 mg/mL α-chymotrypsin, 1 hour, 25 °C, LC-MS
elastase = elastase digestion; assay type: in vitro ADME; conditions: 50 mM Tris pH 9.0, 0.04 mg/mL elastase, 1 hour, 25 °C, LC-MS
thermolysin = thermolysin (Bacillus thermoproteolyticus, UniProt P00800); assay: thermolysin digestion; assay type: in vitro ADME; conditions: 50 mM Tris, 0.5 mM CaCl2, pH 8.0, 0.04 mg/mL thermolysin, 1 hour, 30 °C, LC-MS
E. amnigenus = conditions: 16 h
[8] = 37 °C, pure water, 72 hours, 18 μM, relative peak area by LC-MS
[9] = system: carboxypeptidase B and carboxypeptidase Y; assay: carboxypeptidase treatment; conditions: 20 °C, 16 hours, 50 mM sodium acetate pH 6.0, LC-MS

Chain of thermolysin (P00800 233-548): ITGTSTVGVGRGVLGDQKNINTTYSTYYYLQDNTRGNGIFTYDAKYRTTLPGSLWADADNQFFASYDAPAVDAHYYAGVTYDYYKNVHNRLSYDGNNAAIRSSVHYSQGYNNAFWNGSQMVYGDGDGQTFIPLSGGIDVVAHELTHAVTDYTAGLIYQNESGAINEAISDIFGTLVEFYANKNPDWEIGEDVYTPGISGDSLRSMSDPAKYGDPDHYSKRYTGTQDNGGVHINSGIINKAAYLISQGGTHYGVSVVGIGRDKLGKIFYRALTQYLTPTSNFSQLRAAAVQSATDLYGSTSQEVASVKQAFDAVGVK
Chain of trypsin (P00761 9-231): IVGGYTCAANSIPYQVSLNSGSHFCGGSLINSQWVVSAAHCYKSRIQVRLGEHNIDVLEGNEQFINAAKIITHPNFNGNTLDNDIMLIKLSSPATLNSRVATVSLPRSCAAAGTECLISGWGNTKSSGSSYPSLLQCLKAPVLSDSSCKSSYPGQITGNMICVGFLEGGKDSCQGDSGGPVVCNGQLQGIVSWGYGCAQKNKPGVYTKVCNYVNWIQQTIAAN

## CC[C@H](C)[C@@H]1NC(=O)[C@H](CCCNC(=N)N)NC(=O)[C@H](CC(=O)O)NC(=O)[C@H](C(C)C)NC(=O)[C@H](CO)NC(=O)[C@H](Cc2c[nH]cn2)NC(=O)CNC(=O)CC[C@@H](C(=O)N[C@@H](Cc2ccc(O)cc2)C(=O)N[C@@H](Cc2ccccc2)C(=O)NCC(=O)N2CCC[C@H]2C(=O)N2CCC[C@H]2C(=O)NCC(=O)N[C@@H](CC(C)C)C(=O)N2CCC[C@H]2C(=O)NCC(=O)N2CCC[C@H]2C(=O)N[C@H](C(=O)N[C@@H](CC(C)C)C(=O)N[C@@H](Cc2ccccc2)C(=O)N[C@@H](Cc2ccc(O)cc2)C(=O)N[C@@H](CO)C(=O)O)C(C)C)NC(=O)[C@@H]2CCCN2C1=O [cloacaenodin] (GHSVDRIPEYFGPPGLPGPVLFYS-OH; lactam N-9; C-terminus assumed)
[1]
  MIC in M63 media (agar): 7.5 µM (≈ 19.4 µg/mL)
[2]
  MIC in M63 media (agar): 1.9 µM (≈ 4.91 µg/mL)
E. asburiae DSM 17506
  MIC in M63 media (agar): 3.8 µM (≈ 9.82 µg/mL)
E. mori DSM 26271
  MIC in M63 media (agar): 1.9 µM (≈ 4.91 µg/mL)
E. coli MG1655
  antimicrobial activity (zones of inhibition): no observed activity
B. subtilis 168
  antimicrobial activity (zones of inhibition): no observed activity
[3]
  antimicrobial activity (zones of inhibition): no observed activity
[4]
  antimicrobial activity (zones of inhibition): no observed activity
[5]
  antimicrobial activity (zones of inhibition): no observed activity
[6]
  antimicrobial activity (zones of inhibition): no observed activity
[7]
  antimicrobial activity: weak or no activity
E. coli XL-1 Blue
  E. coli growth upon IPTG-induced intracellular expression without cloD: colonies did not appear
trypsin
  susceptibility to proteolysis by trypsin: remained resistant to proteolysis
α-chymotrypsin
  susceptibility to proteolysis by chymotrypsin: remained resistant to proteolysis
elastase
  susceptibility to proteolysis by elastase: remained resistant to proteolysis
thermolysin
  susceptibility to proteolysis by thermolysin: remained resistant to proteolysis
E. cloacae; 16 h
  MIC in M63 media (liquid): 0.94 µM (≈ 2.43 µg/mL)
E. cloacae; E. cloacae cells treated with sub-MIC values, broth microdilution cultures
  cell morphology under the microscope: exhibited a degree of filamentation
E. amnigenus
  MIC in M63 media (liquid): 0.23 µM (≈ 0.594 µg/mL)
[8]
  fraction remaining threaded: ~ 83%
[9]
  susceptibility to C-terminal proteolysis by carboxypeptidase: resistant to C-terminal proteolysis
